This passage reports inhibition, IC50 and Activity results from ChEMBL document CHEMBL4043222, “Pyrrolizines: Design, synthesis, anticancer evaluation and investigation of the potential mechanism of action” (Bioorg Med Chem, 2017).

Broadly, the inhibition is the change of the read-out against control, counted positive when it falls. In general, IC50 refers to the midpoint of a concentration-inhibition curve.

Active and inactive are the calls of the source. No cut-off for these calls is given here.

In experiment [1] the target is Vascular endothelial growth factor receptor 1 (Homo sapiens) (UniProt P17948). The experiment can be described thus: Inhibition of FLT1 (unknown origin) at 10 uM using [33P]-ATP after 20 to 40 mins by scintillation counting method.
Experiment [2] concerns MCF7. The experiment can be described thus: Growth inhibition of human MCF7 cells by MTT assay. In kind it is functional, cell-based. In a few lines: (§1)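 MTT viability. Cells seeded for 24 h, then exposed to compound for 48 h in DMEM/F-12 or DMEM with 5% FBS. Vehicle controls received matching DMSO. MTT added at 0.5 mg/mL for 3 h at 37 °C. Formazan dissolved in DMSO and absorbance read at 570 nm.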
Background: Formazan colour is commonly taken as a measure of viable cells.

The test system of experiment [3] is A549. The experiment can be described thus: Growth inhibition of human A549 cells by MTT assay. It counts as functional, cell-based. In a few lines:
as §1

Experiment [4] concerns the target AMP-activated protein kinase (AMPK) alpha-1/beta-1/gamma-1 (Homo sapiens) (UniProt P54619+Q9Y478+Q13131). Briefly: Inhibition of AMPK alpha1/beta1/gamma1 (unknown origin) at 10 uM using [33P]-ATP after 20 to 40 mins by scintillation counting method. It counts as protein-complex assay.
Experiment [5] has as its system MCF7. Briefly: Induction of apoptosis in human MCF7 cells assessed as late necrosis cells level at 1 uM incubated for 24 hrs by Annexin V PI/FITC staining based flow cytometry (reference value: […]). It counts as functional. In general terms: A flow cytometer gives signals particle by particle.
For experiment [6], the system named is MCF7. Briefly: Induction of cell cycle arrest in human MCF7 cells assessed as increase in accumulation at G2/M phase at 10 uM by propidium iodide staining based flow cytometry relative to untreated control. In kind it is functional. Put shortly: (§2)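 MCF-7 seeded at 1×10^5 cells/well and attached overnight, then given 0, 1, 5 or 10 µM for 24 h. Cells pooled, fixed overnight in 70% ice-cold ethanol, treated with RNase A and stained with PI. Flow cytometry on 20000 events with doublets gated out. Mean ± S.D. (n = 3). Compared with DMSO vehicle by one-way ANOVA with Dunnett's test.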

The subject of experiment [7] is MCF7. The experiment can be described thus: Induction of apoptosis in human MCF7 cells assessed as viable cells level at 10 uM incubated for 24 hrs by Annexin V PI/FITC staining based flow cytometry (reference value: 72.3%). In kind it is functional.
The target in experiment [8] is Serine/threonine-protein kinase Nek1 (Homo sapiens) (UniProt Q96PY6). Briefly: Inhibition of NEK1 (unknown origin) at 10 uM using [33P]-ATP after 20 to 40 mins by scintillation counting method.
Experiment [9] deals with cGMP-dependent protein kinase 1 (Homo sapiens) (UniProt Q13976). The experiment can be described thus: Inhibition of PRKG1 (unknown origin) at 10 uM using [33P]-ATP after 20 to 40 mins by scintillation counting method.
Experiment [10] concerns MCF7. Briefly: Induction of apoptosis in human MCF7 cells assessed as viable cells level at 5 uM incubated for 24 hrs by Annexin V PI/FITC staining based flow cytometry (reference value: 72.3%). In kind it is functional.
Experiment [11] concerns MCF7. The experiment can be described thus: Induction of apoptosis in human MCF7 cells assessed as early apoptotic cells level at 5 uM incubated for 24 hrs by Annexin V PI/FITC staining based flow cytometry (reference value: 17.4%). In kind it is functional.
Experiment [12] relates to A549. Briefly: Induction of apoptosis in human A549 cells assessed as caspe-3/7 activation at 5 to 20 uM incubated for 24 hrs by Caspase-Glo 3/7 luminescence assay. In kind it is functional, cell-based. Put shortly: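 A549 cells plated at 1 x 10^4 per well and allowed 24 h to settle. Medium removed, then compounds added for 24 h at 5, 10 and 20 μM. Vehicle controls received equivalent DMSO. Caspase-3/7 activity read by Caspase-Glo 3/7 luminescence (RLU). Mean ± S.D. (n = 5), experiment done 3 times. Compared with vehicle by one-way ANOVA with Dunnett's test.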

Experiment [13] deals with MCF7. The experiment can be described thus: Induction of cell cycle arrest in human MCF7 cells assessed as increase in accumulation at S phase at 5 and 10 uM by propidium iodide staining based flow cytometry relative to untreated control. In kind it is functional. In a few lines:
as §2

The target in experiment [14] is Serine/threonine-protein kinase Sgk1 (Homo sapiens) (UniProt O00141). The experiment can be described thus: Inhibition of SGK1 (unknown origin) at 10 uM using [33P]-ATP after 20 to 40 mins by scintillation counting method.
Experiment [15] concerns the target Tyrosine-protein kinase Blk (Homo sapiens) (UniProt P51451). The experiment can be described thus: Inhibition of BLK (unknown origin) at 10 uM using [33P]-ATP after 20 to 40 mins by scintillation counting method.
In experiment [16] the test system is MCF7. The experiment can be described thus: Induction of apoptosis in human MCF7 cells assessed as late apoptotic cells level at 10 uM incubated for 24 hrs by Annexin V PI/FITC staining based flow cytometry (reference value: 9%). In kind it is functional.
Experiment [17] deals with Ephrin type-A receptor 1 (Homo sapiens) (UniProt P21709). Briefly: Inhibition of EPHA1 (unknown origin) at 10 uM using [33P]-ATP after 20 to 40 mins by scintillation counting method.
The target of experiment [18] is Glycogen synthase kinase-3 alpha (Homo sapiens) (UniProt P49840). Briefly: Inhibition of GSK3alpha (unknown origin) at 10 uM using [33P]-ATP after 20 to 40 mins by scintillation counting method.
Experiment [19] has as its target Epidermal growth factor receptor (Homo sapiens) (UniProt P00533). Briefly: Inhibition of EGFR (unknown origin) at 10 uM using [33P]-ATP after 20 to 40 mins by scintillation counting method.
Experiment [20] relates to MCF7. Briefly: Induction of apoptosis in human MCF7 cells assessed as late apoptotic cells level at 1 uM incubated for 24 hrs by Annexin V PI/FITC staining based flow cytometry (reference value: 9%). In kind it is functional.
Experiment [21] deals with Hep 3B2. The experiment can be described thus: Growth inhibition of human Hep3B cells by MTT assay. It counts as functional, cell-based. In a few lines: as §1
Experiment [22] relates to MCF7. Briefly: Induction of apoptosis in human MCF7 cells assessed as late necrosis cells level at 5 uM incubated for 24 hrs by Annexin V PI/FITC staining based flow cytometry (reference value: […]). It counts as functional.
Experiment [23] addresses T1, Prostaglandin G/H synthase 1 (Ovis aries, UniProt P05979).
T1 sequence (P05979 whole entry): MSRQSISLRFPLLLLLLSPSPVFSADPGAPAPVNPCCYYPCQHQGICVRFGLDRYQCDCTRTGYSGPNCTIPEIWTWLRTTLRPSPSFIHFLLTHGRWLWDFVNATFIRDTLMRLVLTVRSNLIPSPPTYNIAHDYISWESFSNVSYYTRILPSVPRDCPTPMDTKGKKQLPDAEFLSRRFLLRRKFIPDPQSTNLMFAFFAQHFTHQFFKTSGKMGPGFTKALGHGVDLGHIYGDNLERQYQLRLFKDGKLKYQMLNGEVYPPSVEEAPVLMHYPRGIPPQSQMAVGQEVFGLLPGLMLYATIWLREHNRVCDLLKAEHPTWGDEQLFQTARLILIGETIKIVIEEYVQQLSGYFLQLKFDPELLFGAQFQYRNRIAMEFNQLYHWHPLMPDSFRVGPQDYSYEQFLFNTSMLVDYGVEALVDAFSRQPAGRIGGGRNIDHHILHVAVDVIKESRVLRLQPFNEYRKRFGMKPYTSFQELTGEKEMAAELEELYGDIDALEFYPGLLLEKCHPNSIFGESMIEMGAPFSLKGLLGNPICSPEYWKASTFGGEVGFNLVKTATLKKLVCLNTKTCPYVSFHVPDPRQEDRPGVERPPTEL
The experiment can be described thus: Inhibition of ovine COX1 assessed as reduction in PGH2 formation by measuring PGF2alpha by colorimetric assay. In a few lines:
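Colorimetric COX inhibitor screening kit run per the manufacturer, using ovine COX-1. IC50 calculated from three determinations.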

Ephrin type-A receptor 1 (Homo sapiens), sequence (P21709 whole entry): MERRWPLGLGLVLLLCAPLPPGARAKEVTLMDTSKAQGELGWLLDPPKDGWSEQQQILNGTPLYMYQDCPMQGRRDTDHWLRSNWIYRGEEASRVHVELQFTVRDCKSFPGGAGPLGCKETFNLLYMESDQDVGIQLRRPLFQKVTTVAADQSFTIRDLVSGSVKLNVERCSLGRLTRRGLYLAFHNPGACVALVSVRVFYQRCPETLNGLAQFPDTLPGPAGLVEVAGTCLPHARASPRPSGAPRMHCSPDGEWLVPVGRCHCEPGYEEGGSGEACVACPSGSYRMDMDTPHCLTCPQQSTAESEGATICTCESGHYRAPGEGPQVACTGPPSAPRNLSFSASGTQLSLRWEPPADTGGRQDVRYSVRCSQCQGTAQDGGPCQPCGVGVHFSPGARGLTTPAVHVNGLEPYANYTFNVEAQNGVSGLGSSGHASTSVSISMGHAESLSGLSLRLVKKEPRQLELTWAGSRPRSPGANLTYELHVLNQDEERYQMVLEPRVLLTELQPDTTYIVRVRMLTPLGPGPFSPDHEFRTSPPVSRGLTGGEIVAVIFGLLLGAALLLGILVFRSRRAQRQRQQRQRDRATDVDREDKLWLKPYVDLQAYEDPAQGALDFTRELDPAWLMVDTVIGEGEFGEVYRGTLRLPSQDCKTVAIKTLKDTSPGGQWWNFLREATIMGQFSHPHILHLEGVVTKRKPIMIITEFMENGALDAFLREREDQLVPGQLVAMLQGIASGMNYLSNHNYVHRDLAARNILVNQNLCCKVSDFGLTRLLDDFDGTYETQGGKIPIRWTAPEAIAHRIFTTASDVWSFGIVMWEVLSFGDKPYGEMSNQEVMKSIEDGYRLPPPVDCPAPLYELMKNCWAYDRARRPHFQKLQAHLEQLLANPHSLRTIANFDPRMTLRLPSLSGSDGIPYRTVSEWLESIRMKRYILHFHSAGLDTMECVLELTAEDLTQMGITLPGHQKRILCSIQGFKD
Glycogen synthase kinase-3 alpha (Homo sapiens), sequence (P49840 2-483 limits assumed): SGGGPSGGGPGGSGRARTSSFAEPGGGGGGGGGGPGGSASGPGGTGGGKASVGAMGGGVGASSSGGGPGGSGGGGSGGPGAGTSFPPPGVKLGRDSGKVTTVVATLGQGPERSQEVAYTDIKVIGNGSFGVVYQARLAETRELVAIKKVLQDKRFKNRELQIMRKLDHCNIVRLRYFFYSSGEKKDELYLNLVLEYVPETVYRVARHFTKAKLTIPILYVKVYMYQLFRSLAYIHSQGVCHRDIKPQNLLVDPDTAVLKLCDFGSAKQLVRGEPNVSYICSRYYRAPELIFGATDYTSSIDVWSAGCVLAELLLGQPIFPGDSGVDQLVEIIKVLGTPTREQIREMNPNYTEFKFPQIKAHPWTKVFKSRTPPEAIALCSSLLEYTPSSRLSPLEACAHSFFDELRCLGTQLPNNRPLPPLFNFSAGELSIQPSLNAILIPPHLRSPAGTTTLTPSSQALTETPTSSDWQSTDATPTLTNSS
Epidermal growth factor receptor (Homo sapiens), sequence (P00533 whole entry): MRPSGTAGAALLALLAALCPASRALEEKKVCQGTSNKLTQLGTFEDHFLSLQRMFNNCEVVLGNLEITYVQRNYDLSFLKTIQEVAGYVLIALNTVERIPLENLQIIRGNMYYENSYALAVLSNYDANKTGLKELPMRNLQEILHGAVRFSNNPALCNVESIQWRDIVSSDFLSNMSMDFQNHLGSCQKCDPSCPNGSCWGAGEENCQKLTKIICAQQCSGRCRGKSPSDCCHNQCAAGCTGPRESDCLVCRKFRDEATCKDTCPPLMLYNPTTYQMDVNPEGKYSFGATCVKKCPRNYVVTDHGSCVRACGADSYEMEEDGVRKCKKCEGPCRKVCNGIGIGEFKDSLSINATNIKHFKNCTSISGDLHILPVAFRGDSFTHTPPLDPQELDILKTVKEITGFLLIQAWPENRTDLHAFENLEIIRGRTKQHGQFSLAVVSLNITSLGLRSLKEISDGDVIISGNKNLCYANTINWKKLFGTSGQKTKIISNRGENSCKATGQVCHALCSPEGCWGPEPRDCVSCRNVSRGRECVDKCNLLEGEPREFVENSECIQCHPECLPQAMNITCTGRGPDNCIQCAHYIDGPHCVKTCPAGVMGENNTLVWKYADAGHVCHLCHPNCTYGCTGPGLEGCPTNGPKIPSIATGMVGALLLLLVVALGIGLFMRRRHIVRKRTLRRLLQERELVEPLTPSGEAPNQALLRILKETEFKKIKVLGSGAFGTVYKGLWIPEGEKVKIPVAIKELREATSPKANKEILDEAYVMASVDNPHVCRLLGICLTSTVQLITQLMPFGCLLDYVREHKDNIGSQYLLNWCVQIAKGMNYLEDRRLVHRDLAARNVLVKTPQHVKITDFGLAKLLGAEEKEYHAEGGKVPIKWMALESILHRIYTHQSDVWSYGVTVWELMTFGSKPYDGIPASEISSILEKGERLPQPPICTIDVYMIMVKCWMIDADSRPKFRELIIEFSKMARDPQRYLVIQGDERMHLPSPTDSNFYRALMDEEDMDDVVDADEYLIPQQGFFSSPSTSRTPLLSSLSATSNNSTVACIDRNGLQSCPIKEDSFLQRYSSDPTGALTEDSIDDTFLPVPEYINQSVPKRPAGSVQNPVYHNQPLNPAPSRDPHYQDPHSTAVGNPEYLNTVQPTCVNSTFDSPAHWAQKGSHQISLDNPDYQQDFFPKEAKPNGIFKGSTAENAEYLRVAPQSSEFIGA
Serine/threonine-protein kinase Sgk1 (Homo sapiens), sequence (O00141 whole entry): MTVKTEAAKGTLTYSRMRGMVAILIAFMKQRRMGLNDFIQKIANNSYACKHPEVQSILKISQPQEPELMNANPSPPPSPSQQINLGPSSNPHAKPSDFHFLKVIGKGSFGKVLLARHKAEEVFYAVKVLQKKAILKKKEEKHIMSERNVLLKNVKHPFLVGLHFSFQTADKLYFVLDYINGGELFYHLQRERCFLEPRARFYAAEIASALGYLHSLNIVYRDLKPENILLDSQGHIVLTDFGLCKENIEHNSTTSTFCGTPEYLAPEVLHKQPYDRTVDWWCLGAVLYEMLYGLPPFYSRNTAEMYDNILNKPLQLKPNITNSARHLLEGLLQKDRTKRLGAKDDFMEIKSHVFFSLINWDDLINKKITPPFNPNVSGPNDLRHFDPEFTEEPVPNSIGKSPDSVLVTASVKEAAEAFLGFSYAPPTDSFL
cGMP-dependent protein kinase 1 (Homo sapiens), sequence (Q13976 whole entry): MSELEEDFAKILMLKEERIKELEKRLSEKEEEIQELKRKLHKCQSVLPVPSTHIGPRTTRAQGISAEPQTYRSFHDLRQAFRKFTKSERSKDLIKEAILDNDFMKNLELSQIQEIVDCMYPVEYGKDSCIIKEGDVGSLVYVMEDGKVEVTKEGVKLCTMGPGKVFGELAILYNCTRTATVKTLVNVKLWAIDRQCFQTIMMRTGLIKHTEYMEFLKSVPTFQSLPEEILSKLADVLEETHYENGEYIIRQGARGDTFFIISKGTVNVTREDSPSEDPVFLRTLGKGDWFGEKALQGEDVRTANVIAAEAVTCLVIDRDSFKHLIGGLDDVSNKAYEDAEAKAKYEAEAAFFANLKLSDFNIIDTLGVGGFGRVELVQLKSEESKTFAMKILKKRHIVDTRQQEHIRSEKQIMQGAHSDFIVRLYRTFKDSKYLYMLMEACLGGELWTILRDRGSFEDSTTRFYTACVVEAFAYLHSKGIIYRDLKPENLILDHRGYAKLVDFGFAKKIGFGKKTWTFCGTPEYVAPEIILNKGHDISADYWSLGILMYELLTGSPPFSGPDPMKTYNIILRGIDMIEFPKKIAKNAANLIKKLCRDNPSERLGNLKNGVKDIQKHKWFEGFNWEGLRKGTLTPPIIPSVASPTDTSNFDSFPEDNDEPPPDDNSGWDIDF
Serine/threonine-protein kinase Nek1 (Homo sapiens), sequence (Q96PY6 whole entry): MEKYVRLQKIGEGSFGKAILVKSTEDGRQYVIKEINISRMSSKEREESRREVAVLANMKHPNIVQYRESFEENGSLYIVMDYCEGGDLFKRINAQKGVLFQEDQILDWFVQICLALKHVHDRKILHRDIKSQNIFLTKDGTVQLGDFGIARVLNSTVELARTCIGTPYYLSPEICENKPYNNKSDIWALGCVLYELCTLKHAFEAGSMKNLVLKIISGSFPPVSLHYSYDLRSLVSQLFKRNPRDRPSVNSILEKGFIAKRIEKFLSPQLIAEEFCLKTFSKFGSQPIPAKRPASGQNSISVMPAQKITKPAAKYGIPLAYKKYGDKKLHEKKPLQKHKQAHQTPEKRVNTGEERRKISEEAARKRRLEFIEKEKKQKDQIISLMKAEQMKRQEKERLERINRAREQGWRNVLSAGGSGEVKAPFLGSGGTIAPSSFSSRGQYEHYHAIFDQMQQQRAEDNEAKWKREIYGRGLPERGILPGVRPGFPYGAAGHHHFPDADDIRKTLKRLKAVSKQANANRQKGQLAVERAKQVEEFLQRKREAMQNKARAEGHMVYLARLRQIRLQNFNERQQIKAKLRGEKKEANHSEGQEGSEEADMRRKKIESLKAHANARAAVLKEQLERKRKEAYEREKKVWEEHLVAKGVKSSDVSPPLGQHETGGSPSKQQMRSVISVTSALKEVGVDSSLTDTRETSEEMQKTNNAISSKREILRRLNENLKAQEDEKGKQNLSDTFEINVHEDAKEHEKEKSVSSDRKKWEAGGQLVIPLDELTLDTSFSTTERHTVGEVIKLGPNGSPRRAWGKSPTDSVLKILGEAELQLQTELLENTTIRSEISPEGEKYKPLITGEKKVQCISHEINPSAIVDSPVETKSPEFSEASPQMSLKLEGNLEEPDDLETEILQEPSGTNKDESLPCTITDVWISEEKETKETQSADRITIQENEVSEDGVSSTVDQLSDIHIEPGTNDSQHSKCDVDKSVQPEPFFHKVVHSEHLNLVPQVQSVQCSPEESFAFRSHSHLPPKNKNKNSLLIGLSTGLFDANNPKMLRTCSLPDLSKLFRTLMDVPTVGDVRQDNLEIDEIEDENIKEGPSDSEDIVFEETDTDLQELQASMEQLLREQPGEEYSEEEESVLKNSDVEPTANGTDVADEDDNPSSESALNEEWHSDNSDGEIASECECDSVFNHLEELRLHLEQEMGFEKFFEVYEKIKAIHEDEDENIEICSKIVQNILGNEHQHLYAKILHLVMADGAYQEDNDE

Regarding `Cc1ccc(NC(=O)c2c(N=Cc3ccc4ccccc4c3)c(C#N)c3n2CCC3)cc1`, the inhibition in experiment [1] was -10%; in experiment [4] it was -11%; in [8], 8%; in [9] it was -4%; in experiment [14], -16%; in experiment [15] it was -16%. The inhibition in experiment [17] is -37%; in experiment [18], -5%; in experiment [19], -47%. Also, the IC50 amounted to 7.76 µM in experiment [2], 3.24 µM in [3], 8.69 µM in experiment [21] and 12 µM in experiment [23]. Also, the Activity in [5] worked out at 0.8%; in [7] it was 62.1%; in experiment [10], 66.9%; in experiment [11] it was 23.5%; in experiment [16] it was 12.9%; in experiment [20] it was 10.7%. Besides, the Activity in [22] is given as 1.1%. The result in [6], in experiment [12] and in experiment [13] was Active.
